ZTA counter: blocks Epstein-Barr virus ZTA, an EBNA-1 counter-screen; ZTA-DNA binding, fluorescence polarization; inhibition, % at 11 µM; 320,000 tested, 0.15% active; AID 2234; in the data active means inhibition above about 33%
Target sequence (P03206 whole entry, looked up): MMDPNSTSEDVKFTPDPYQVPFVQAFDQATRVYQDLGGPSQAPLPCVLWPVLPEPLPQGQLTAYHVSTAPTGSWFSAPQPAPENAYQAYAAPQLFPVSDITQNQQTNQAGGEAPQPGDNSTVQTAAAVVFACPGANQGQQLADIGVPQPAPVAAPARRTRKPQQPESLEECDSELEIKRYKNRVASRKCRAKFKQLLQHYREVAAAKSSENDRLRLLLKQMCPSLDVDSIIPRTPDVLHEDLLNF
core dimer inh: HCV core protein dimerization inhibition; inhibition, % at 5 µM; TR-FRET GST/Flag-core106 dimerization, 1536-well; 300,000 tested, 0.33% active;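 active means inhibition above the mean of all tested compounds plus 3 SD, set per screening campaign, cut at about 45% in these data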
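System – GST-tagged and Flag-tagged HCV core protein residues 1-106 · Repeats – one well for each compound · Technique – TR-FRET 671 and 617 nm emission · Doses – one concentration, 5 µM, in 0.5% DMSO · Times – 4 h, 22.5 °C incubation · Also added – Eu donor and XL665 acceptor anti-tag antibodies · Measure – percent inhibition of core106 dimerization signal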
EBNA-1 inhibitor: blocks EBNA-1 binding to DNA | EBNA-1 DNA binding, fluorescence polarization | 300,000 tested, 0.34% active | inhibition, % at 14.8 µM; in the data active means inhibition above about 28%
HCV NS3 hel inh: inhibitors of Hepatitis C virus NS3 helicase | NS3 helicase DNA unwinding, Cy5 molecular beacon fluorescence | 290,000 tested, 0.56% active | inhibition, % at 10.9 µM;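 active means inhibition above the mean of all tested compounds plus 3 SD, set per campaign, cut at about 35% in these data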;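 further: 0% = DMSO wells and 100% = thioflavine S control wells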
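Assay system: hepatitis C virus NS3 helicase domain fragment enzyme. Also added: annealed dual-labelled DNA beacon duplex, ATP-started. Timing: 1 h reaction at 25 °C, ATP-initiated. Technique: Cy5 fluorescence at 0 and 60 min, beacon hairpin quenching. Evaluation: % inhibition of unwinding. Replication: one well per compound.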
EBNA-1 confirm: EBNA-1 (EBV) inhibition, confirmation; 830 tested, 35% active; inhibition, % at 14.8 µM; Recombinant EBNA-1 DBD, Cy5-DNA fluorescence polarization; shares compounds with EBNA-1 inhibitor; AID 2292;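 active means mean inhibition across replicates above a set limit taken from the earlier primary screen, cut at about 28% in these data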;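 further: plate controls were EBNA-1 protein with DMSO for no effect and wells lacking EBNA-1 for full effect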
ZTA DNA inh trip: blocks Epstein-Barr virus ZTA in triplicate, EBNA-1 counter-screen | shares compounds with EBNA-1 inhibitor | Zta-ZRE DNA binding, Cy5 fluorescence polarization | inhibition, % at 11.1 µM | 830 tested, under 10 active;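 active means mean inhibition over triplicates above a set limit taken from the primary EBNA-1 screen, cut at about 37% in these data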;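 further: purified full length Zta protein with Cy5 labeled ZRE DNA probe; 0% = Zta with DMSO and 100% = wells lacking Zta protein; inhibitors lower polarization by freeing the labeled DNA probe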
Zta DNA confirm: EBV ZTA DNA binding inhibition, confirmation; shares compounds with ZTA counter; Zta-ZRE DNA binding, fluorescence polarization; inhibition, % at 11.1 µM; 320 tested, 30% active; AID 2361;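 active means mean inhibition across triplicate runs above the hit threshold derived for the original primary screen, cut at about 33% in these data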;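 further: 0% = Zta with DMSO and 100% = wells lacking Zta protein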
EBNA-1 counter: EBNA-1 DNA binding inhibition, counter-screen for ZTA; inhibition, % at 14.8 µM; AID 2362; shares compounds with ZTA counter; 320 tested, under 10 active; fluorescence polarization; call rule not given here
* hit, by the source's call. In the library only some 1.2% were active in any assay of this set; here they are far more common.

Results for Cc1nn(CC(=O)NCc2cccc3ccccc23)c(=O)c2ccccc12 ?
ZTA counter: 1; core dimer inh: 0; EBNA-1 inhibitor: 31*; HCV NS3 hel inh: -4; EBNA-1 confirm: 7; ZTA DNA inh trip: 0

What do the screens show for `CCCN1CCC(=O)N([C@H](CN=[N+]=[N-])Cc2ccccc2)CC1`?
ZTA counter: -1; core dimer inh: -21; EBNA-1 inhibitor: 4; HCV NS3 hel inh: -14

How did Cc1ccc(NC(=O)CSc2ccc(-c3ccc4c(c3)OCO4)nn2)cc1F do in these assays?
ZTA counter: -10; core dimer inh: 14; EBNA-1 inhibitor: 52*; HCV NS3 hel inh: -4; EBNA-1 confirm: 68*; ZTA DNA inh trip: 1

How did CC(C)Cn1cc(C(=O)NCc2cccs2)c2c3ccccc3n(C)c2c1=O do in these assays?
ZTA counter: -7; core dimer inh: 2; EBNA-1 inhibitor: 38*; HCV NS3 hel inh: -2; EBNA-1 confirm: 2; ZTA DNA inh trip: 11

Results for O=C(Cn1c(=O)c2sccc2n(Cc2ccc([N+](=O)[O-])cc2)c1=O)NCCc1ccccc1 ?
ZTA counter: 0; core dimer inh: 11; EBNA-1 inhibitor: -6; HCV NS3 hel inh: 8

Results for O=C(NC1CCCC1)C(c1ccc(F)cc1)N(Cc1ccccc1Cl)C(=O)CCl (stereo not drawn) ?
ZTA counter: -2; core dimer inh: 1; EBNA-1 inhibitor: -7; HCV NS3 hel inh: 14

How did Cc1ccccc1NC(=S)N=Nc1c(O)n(C)c2ccc(S(=O)(=O)N3CCOCC3)cc12 do in these assays?
ZTA counter: -1; core dimer inh: 21; EBNA-1 inhibitor: 42*; HCV NS3 hel inh: 5; EBNA-1 confirm: 15; ZTA DNA inh trip: 9

Results for CC1CCCCC1NC(=O)CN(C)S(=O)(=O)c1cccc2cccnc12 (stereo not drawn) ?
ZTA counter: -12; core dimer inh: 3; EBNA-1 inhibitor: 0; HCV NS3 hel inh: -16

How did O=[N+]([O-])c1cccc(/C=N/Nc2nc(NCc3ccccc3)nc(N3CCOCC3)n2)c1 do in these assays?
ZTA counter: 11; core dimer inh: -1; EBNA-1 inhibitor: 49*; HCV NS3 hel inh: -11; EBNA-1 confirm: 71*; ZTA DNA inh trip: 0

How did COc1cccc(N/N=C/c2cccc(Br)c2O)c1 do in these assays?
ZTA counter: -10; core dimer inh: -7; EBNA-1 inhibitor: 9; HCV NS3 hel inh: 0

What do the screens show for `CN(C)C(=O)CCCCCCCCC(=O)N(C)C`?
ZTA counter: 33*; core dimer inh: -1; EBNA-1 inhibitor: 8; HCV NS3 hel inh: -5; Zta DNA confirm: 8; EBNA-1 counter: 0

What do the screens show for `CCOc1ccc(NC(=O)C(=O)N/N=C\c2ccc(CNS(=O)(=O)c3ccccc3)o2)cc1`?
ZTA counter: -14; core dimer inh: -8; EBNA-1 inhibitor: 63*; HCV NS3 hel inh: -4; EBNA-1 confirm: 58*; ZTA DNA inh trip: -2

What do the screens show for `CC(C)c1ccc(NC(=O)COc2ccc(S(=O)(=O)N3CCOCC3)cc2)cc1`?
ZTA counter: 35*; core dimer inh: 3; EBNA-1 inhibitor: 2; HCV NS3 hel inh: 9; Zta DNA confirm: 18; EBNA-1 counter: -10

Results for COc1ccc(NC(=O)c2ccc(OC(=S)N(C)c3ccc(OC)cc3)cc2)cc1 ?
ZTA counter: 13; core dimer inh: 19; EBNA-1 inhibitor: 34*; HCV NS3 hel inh: 2; EBNA-1 confirm: 19; ZTA DNA inh trip: 8

Results for Nc1ccc(OC(=O)Nc2ccc(O)cc2)cc1 ?
ZTA counter: -2; core dimer inh: 3; EBNA-1 inhibitor: -6; HCV NS3 hel inh: 7

What do the screens show for `O=C1CC(N(CCc2ccccc2)C(=S)Nc2ccccc2)C(=O)N1c1ccc(Br)cc1` (stereo not drawn)?
ZTA counter: -4; core dimer inh: 6; EBNA-1 inhibitor: -13; HCV NS3 hel inh: -1

Results for COC(=O)c1cc(S(=O)(=O)NCC2CCN(CCc3cccs3)CC2)cn1C ?
ZTA counter: 12; core dimer inh: 9; EBNA-1 inhibitor: -4; HCV NS3 hel inh: -4

How did Cc1cccc(N2CCN(C(=O)COc3ccc4c(c3)CCC4)CC2C)c1 (stereo not drawn) do in these assays?
ZTA counter: -2

Results for CC1(C)Cc2c(sc(NC(=O)COc3cccc4ccccc34)c2C#N)C(C)(C)N1 ?
ZTA counter: 48*; core dimer inh: -2; EBNA-1 inhibitor: 5; HCV NS3 hel inh: -53; Zta DNA confirm: 51*; EBNA-1 counter: -5

What do the screens show for `O=C(CSc1nc2ccccc2c(=O)n1-c1ccc(OC(F)F)cc1)NCc1cccs1`?
ZTA counter: -4; core dimer inh: 4; EBNA-1 inhibitor: 7; HCV NS3 hel inh: 2

What do the screens show for `Cc1nc(Nc2cccc(Cl)c2)c2oc3ccccc3c2n1`?
ZTA counter: 4; core dimer inh: 4; EBNA-1 inhibitor: 29*; HCV NS3 hel inh: -25; EBNA-1 confirm: -4; ZTA DNA inh trip: 11

How did CC(=O)c1nn(-c2cccc(Br)c2)cc1C(=O)c1ccco1 do in these assays?
ZTA counter: -9; core dimer inh: 3; EBNA-1 inhibitor: -11; HCV NS3 hel inh: 8

How did C[C@H](NC(=O)c1ccc(Cl)cc1)C(=O)NCCc1ccc(S(N)(=O)=O)cc1 do in these assays?
ZTA counter: -10; core dimer inh: 2; EBNA-1 inhibitor: -8; HCV NS3 hel inh: 3

What do the screens show for `O=C(CCn1c(=S)oc2ccccc21)Nc1ccc(F)cc1`?
ZTA counter: 7; core dimer inh: 6; EBNA-1 inhibitor: 48*; HCV NS3 hel inh: 3; EBNA-1 confirm: 19; ZTA DNA inh trip: 2

What do the screens show for `Cc1cccc(COC(=O)Nc2ccc(NC(=O)c3ccccc3Cl)cc2)c1`?
ZTA counter: -13; core dimer inh: 5; EBNA-1 inhibitor: 48*; HCV NS3 hel inh: -9; EBNA-1 confirm: 5; ZTA DNA inh trip: -5

How did CCC(C)C(NC(N)=O)C(=O)Nc1ccc(OCc2ccccc2)cc1 (stereo not drawn) do in these assays?
ZTA counter: 18; core dimer inh: -4; EBNA-1 inhibitor: 7; HCV NS3 hel inh: 4

Results for CC(C)(C)NC(=O)COC(=O)c1ccccc1OCC(=O)Nc1ccc(Br)cc1 ?
ZTA counter: -7; core dimer inh: -1; EBNA-1 inhibitor: -11; HCV NS3 hel inh: 3

Results for O=C(NNC(=O)c1ccc(NC(=O)c2ccccc2)cc1)c1ccc(F)cc1 ?
ZTA counter: 5; core dimer inh: -1; EBNA-1 inhibitor: 67*; HCV NS3 hel inh: -5; EBNA-1 confirm: 103*; ZTA DNA inh trip: 4

How did O=[N+]([O-])c1ccccc1NCCNc1ncc(C(F)(F)F)cc1Cl do in these assays?
ZTA counter: 25; core dimer inh: -9; EBNA-1 inhibitor: 62*; HCV NS3 hel inh: 3; EBNA-1 confirm: 53*; ZTA DNA inh trip: 11

What do the screens show for `Cn1c(O)c(N=NC(=O)c2cc(-c3cccs3)nc3ccccc23)c2ccccc21`?
ZTA counter: -17; core dimer inh: 34; EBNA-1 inhibitor: 109*; HCV NS3 hel inh: 4; EBNA-1 confirm: 82*; ZTA DNA inh trip: -8
